High-throughput results (PubChem)
The list is not random: actives were taken first. Their share in the collection is about 2.3%.
TRPC4 potent: TRPC4 (mouse) allosteric potentiation; HEK293 TRPC4beta/mu-opioid, DAMGO EC20, Fluo-4 Ca2+ flux; hits give high values; 0.42% of 310,000 active; Q9QUQ5; B-score at 10 µM;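 active means B-score of calcium response area above 5 SD of library B-scores, with initial fluorescence ratio within 5 SD of library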
Target sequence (Q9QUQ5 whole entry, looked up): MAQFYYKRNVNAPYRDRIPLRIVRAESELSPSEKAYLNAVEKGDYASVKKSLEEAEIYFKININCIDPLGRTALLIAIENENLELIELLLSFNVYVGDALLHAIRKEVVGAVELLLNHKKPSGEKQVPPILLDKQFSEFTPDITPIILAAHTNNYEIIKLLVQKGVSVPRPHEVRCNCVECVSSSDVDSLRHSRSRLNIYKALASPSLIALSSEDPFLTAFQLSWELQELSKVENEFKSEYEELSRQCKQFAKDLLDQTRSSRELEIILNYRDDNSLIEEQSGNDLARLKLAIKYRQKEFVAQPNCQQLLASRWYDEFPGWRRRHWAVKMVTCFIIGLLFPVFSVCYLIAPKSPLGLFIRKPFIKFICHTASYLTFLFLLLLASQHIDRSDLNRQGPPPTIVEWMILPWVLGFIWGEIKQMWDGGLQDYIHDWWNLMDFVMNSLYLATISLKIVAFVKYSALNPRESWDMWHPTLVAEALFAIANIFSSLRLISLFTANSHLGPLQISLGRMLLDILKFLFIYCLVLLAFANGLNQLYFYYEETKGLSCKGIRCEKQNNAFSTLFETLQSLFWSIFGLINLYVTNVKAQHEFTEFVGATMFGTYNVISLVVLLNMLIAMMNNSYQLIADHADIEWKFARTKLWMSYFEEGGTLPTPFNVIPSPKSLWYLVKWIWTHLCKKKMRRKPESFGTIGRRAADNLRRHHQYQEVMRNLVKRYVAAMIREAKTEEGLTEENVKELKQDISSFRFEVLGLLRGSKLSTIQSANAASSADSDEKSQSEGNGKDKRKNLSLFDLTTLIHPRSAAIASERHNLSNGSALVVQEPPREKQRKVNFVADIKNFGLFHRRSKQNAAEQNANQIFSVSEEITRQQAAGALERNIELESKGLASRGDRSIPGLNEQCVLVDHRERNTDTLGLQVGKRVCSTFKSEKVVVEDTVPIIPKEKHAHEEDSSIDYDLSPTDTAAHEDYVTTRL
TRPC6 act: activates the mouse TRPC6 cation channel; B-score at 10 µM; HEK293-TRPC6 membrane potential dye fluorescence; hits give high values; Q61143; 0.13% of 310,000 active;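 active means B-score of the integrated fluorescence ratio above library mean plus 3 SD, and starting fluorescence ratio within library mean plus 5 SD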;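 further: higher score means more depolarization so channel activation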
TRPC6 inh: blocks the mouse TRPC6 cation channel; B-score at 10 µM; 1.1% of 310,000 active; Q61143; AID 2553; HEK293-TRPC6, membrane potential dye, ACh-evoked depolarization; hits give low values;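 active means B-score under library mean minus 3 SD, initial fluorescence not abnormally high, positive integrated signal ratio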;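 further: B-score derived from integrated fluorescence ratio over the kinetic read; more negative B-score means stronger inhibition of depolarization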
TRPC4 act: activators of mouse TRPC4 channel; Q9QUQ5; HEK293 TRPC4beta/mu-opioid, Fluo4 calcium fluorescence; hits give high values; B-score at 10 µM; 0.49% of 310,000 active;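 active means B-score above 5 SD of library B-scores, and initial fluorescence ratio not above library mean plus 5 SD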;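 further: positive B-score marks a calcium rise read as TRPC4 activation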
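Incubation: 45 min room-temperature Fluo4 loading, 110 s read / System: HEK293 cells stably co-expressing mouse TRPC4beta and mu-opioid receptor / Signal: Fluo4 fluorescence, kinetic / Control set: buffer (low) and maximal DAMGO (high) / Measure: integrated baseline-normalised fluorescence ratio, converted to per-well B score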
TRPC4 block: TRPC4 (mouse) channel inhibition | 0.39% of 300,000 active | B-score at 10 µM | HEK293 TRPC4beta/mu-opioid, DAMGO-evoked Fluo4 calcium flux; hits give low values;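 active means B-score over 3 SD under the library average, no early fluorescence shift, positive overall ratio signal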
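System: stable TRPC4beta/mu-opioid receptor HEK293 cells; Dosing: single-point compound dosing; Measured by: Fluo4 Ca2+ flux fluorescence; Read-out basis: per-well B score of integrated baseline-normalized Fluo4 ratio.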
TRPC4 sel inh 2: second check of whether TRPC6 inhibitors also affect mouse TRPC4 | 42% of 920 active | shares compounds with TRPC6 inh | HEK293 TRPC4/MOR, membrane potential dye fluorescence; channel activated by saturating DAMGO dose | inhibition, % at 10 µM;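 active means compounds whose fluorescence signal differed from control wells by over 3 SD, either direction, in both duplicate plates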
TRPC4 spec: tests whether TRPC6 inhibitors also affect mouse TRPC4. shares compounds with TRPC6 inh. HEK293 TRPC4/mu-opioid, membrane potential fluorescence. activity change, negative = inhibition, % at 10 µM. 61% of 920 active;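 active means rise or fall in signal beyond 3 SD of buffer-only wells in both replicate plates, either sign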;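 further: integrated kinetic ratio of fluorescence range over baseline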
HEK293 MPD ctr 2-1: parental HEK293 nonspecific activity of TRPC6 inhibitors, second screen. shares compounds with TRPC6 inh. signal change vs control, % at 10 µM. 31% of 920 active. AID 2779. parental HEK293 membrane potential dye fluorescence; maximal acetylcholine challenge after compound addition;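 active means membrane potential signal moving either way by over 3 SD of the maximum-effect control, in both duplicate plates, meaning non-specific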
HEK293 MPD ctr-1: parental HEK293 nonspecific activity of TRPC6 inhibitors. shares compounds with TRPC6 inh. parental HEK293 membrane potential dye fluorescence. membrane potential signal change, % at 10 µM. 60% of 920 active;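 active means membrane potential signal shifting up or down by more than 3 SD of buffer-only wells, on both duplicate plates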
HEK293 MPD ctr-2: parental HEK293 nonspecific activity of TRPC6 modulators; shares compounds with TRPC6 inh; membrane potential dye fluorescence; membrane potential signal change, % at 10 µM; 51% of 2,400 active; AID 488924;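 active means membrane potential signal moves up or down beyond 5 SD from buffer-only wells, on both duplicate plates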
HEK293 MPD ctr 2-2: parental HEK293 nonspecific activity of TRPC6 modulators, second screen. shares compounds with TRPC6 inh. membrane potential dye fluorescence; after compound, maximal acetylcholine stimulation. inhibition, % at 10 µM. 14% of 2,400 active. AID 488926;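 active means membrane potential signal drops by more than 5 SD from the mean control signal, in both duplicate plates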
TRPC4 ctr mod: mouse TRPC4 off-target activity of TRPC6 modulators. 69% of 2,400 active. AID 488927. HEK293 TRPC4/mu-opioid, membrane potential fluorescence. percent change from control (negative = decrease, positive = increase), % at 10 µM. shares compounds with TRPC6 inh;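 active means membrane potential signal moved up or down beyond 5 SD of buffer control wells, in both duplicate plates, actives on both sides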
TRPC4 ctr inh 2: second check of whether TRPC6 modulators also affect mouse TRPC4; shares compounds with TRPC6 inh; HEK293 TRPC4/mu-opioid, membrane potential dye fluorescence; stimulated with maximal-effect DAMGO; inhibition, % at 10 µM; 55% of 2,400 active; AID 488928;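 active means drop in membrane potential signal beyond 5 SD of the control wells in both duplicate plates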;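 further: TRPC4 counter screen for TRPC6 hits run under conditions tuned for TRPC6 not TRPC4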
TRPC6 block conf: mouse TRPC6 inhibitor confirmation; shares compounds with TRPC6 inh; HEK293-TRPC6, membrane potential dye, ACh-evoked depolarization; inhibition, % at 10 µM; 43% of 3,300 active;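 active means fluorescence ratio falls more than 5 SD below the full-stimulation control mean, in both duplicate runs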;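 further: integrated fluorescence ratio of peak minus minimum over baseline after agonist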
TRPC6 act conf: confirmation of mouse TRPC6 activators | AID 488961 | 11% of 2,800 active | shares compounds with TRPC6 inh | activation, % at 10 µM | HEK293-TRPC6 membrane potential dye fluorescence, FDSS;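 active means ratio signal rise beyond 5 SD above unstimulated control wells' mean, seen in both duplicate runs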
Of the large screens only hits and unclear results are named; the others gave an inactive call (follow-up assays come after a bar, where shown).

O=C(OCc1nnc(-c2ccccc2)o1)c1cc2ccccc2cc1O	none
Cc1ccc(-c2cc3nc(C)cc(NCc4ccco4)n3n2)cc1	none
Cc1ncc(CSc2nc3ccccc3[nH]2)c(N)n1	none
CCN(CCCc1ccccc1)CCCc1ccccc1	none
CN(C)c1ccc(C(CNC(=O)COc2ccc(Cl)cc2)N2CCCC2)cc1 (stereo unspecified)	none
CCOC(=O)c1c(-c2ccccc2)csc1NC(=O)/C(C#N)=C/c1ccc(OC)c(OC)c1	none
O=Cc1cnc(N2CCOCC2)nc1	none
CN(C)CCSc1nc(N)c2c3c(sc2n1)CN(C)CC3	TRPC6 inh -8.56 | HEK293 MPD ctr-2 -209.5% | HEK293 MPD ctr 2-2 inactive | TRPC4 ctr mod -39.0% | TRPC4 ctr inh 2 46.5% | TRPC6 block conf 55.0% | TRPC6 act conf inactive
CC1(C)CC(N=C2C([N+](=O)[O-])=CC=C3C2=NC2(CCCCC2)N3O)CC(C)(C)N1	TRPC6 inh -5.2 | HEK293 MPD ctr-2 -130% | HEK293 MPD ctr 2-2 inactive | TRPC4 ctr mod -26% | TRPC4 ctr inh 2 30% | TRPC6 block conf inactive | TRPC6 act conf inactive
OCC[C@@H]1C[C@H](O)[C@@H](O)[C@]2(OCc3ccccc32)O1	none
COc1ccc(CCC(C)NC2CCCCCCC2)cc1 (stereo unspecified)	TRPC6 inh -5.7 | HEK293 MPD ctr-2 289% | HEK293 MPD ctr 2-2 inactive | TRPC4 ctr mod 64% | TRPC4 ctr inh 2 76% | TRPC6 block conf 56%
CCOc1cc(C2Nc3cccc4cccc(c34)N2)ccc1O	TRPC6 inh -5.86 | HEK293 MPD ctr-2 -122.0% | HEK293 MPD ctr 2-2 inactive | TRPC4 ctr mod -28.0% | TRPC4 ctr inh 2 57.0% | TRPC6 block conf 41.0% | TRPC6 act conf inactive
Cc1ccc2c(c1)c1c(n2CC(O)CN2CCC(C)CC2)CCCC1 (stereo unspecified)	TRPC6 inh -5.8 | HEK293 MPD ctr-2 inactive | HEK293 MPD ctr 2-2 inactive | TRPC4 ctr mod 12% | TRPC4 ctr inh 2 54% | TRPC6 block conf 40% | TRPC6 act conf inactive
CC(=O)Nc1ccc(Cc2nc3c([nH]2)c(=O)n(C)c(=O)n3C)cc1	none
O=C(NCCCN1CCOCC1)C1Nc2ccc(OC(F)(F)F)cc2C2C=CCC12 (stereo unspecified)	TRPC6 inh -9.7 | HEK293 MPD ctr-2 inactive | HEK293 MPD ctr 2-2 inactive | TRPC4 ctr mod inactive | TRPC4 ctr inh 2 inactive | TRPC6 block conf inactive | TRPC6 act conf inactive
Cc1cc(-c2ccc(C)c(S(=O)(=O)N3CCN(c4ccc([N+](=O)[O-])cc4)CC3)c2)on1	none
Cc1cc(C)n2nc(C(=O)Nc3ccc(S(=O)(=O)N(C)C)cc3)nc2n1	TRPC6 inh -5.98 | HEK293 MPD ctr-2 -247.0% | HEK293 MPD ctr 2-2 inactive | TRPC4 ctr mod -41.0% | TRPC4 ctr inh 2 36.0% | TRPC6 block conf inactive | TRPC6 act conf inactive
CN1CCCC1CCNc1ccc2oc3ccccc3c(=O)c2c1 (stereo unspecified)	TRPC6 inh -5.6 | HEK293 MPD ctr-2 178% | HEK293 MPD ctr 2-2 inactive | TRPC4 ctr mod 14% | TRPC4 ctr inh 2 44% | TRPC6 block conf 44%
N=C1c2ccccc2CN1c1ccc(N2CCOCC2)c(S(=O)(=O)Nc2ccc(Cl)cc2)c1	TRPC6 inh -7.4 | TRPC4 sel inh 2 36% | TRPC4 spec -13% | HEK293 MPD ctr 2-1 inactive | HEK293 MPD ctr-1 inactive | TRPC6 block conf inactive | TRPC6 act conf inactive
CCOC(=O)c1cc2c(=O)n3ccccc3nc2n(CC(C)C)c1=NC(=O)c1ccco1	none
O=C1CSC2(C(=O)N3CCCc4cccc2c43)N1c1cccc(C(F)(F)F)c1 (stereo unspecified)	none
CCN1CCc2c(OCc3ccccc3)cccc2C1=O	TRPC6 inh -5.6 | HEK293 MPD ctr-2 125.5% | HEK293 MPD ctr 2-2 inactive | TRPC4 ctr mod 21.0% | TRPC4 ctr inh 2 inactive | TRPC6 block conf inactive
O=C(CN1C2=NCCN2c2ccccc21)c1ccc(Br)cc1	TRPC6 inh -5.3 | HEK293 MPD ctr-2 inactive | HEK293 MPD ctr 2-2 inactive | TRPC4 ctr mod inactive | TRPC4 ctr inh 2 72% | TRPC6 block conf 38% | TRPC6 act conf inactive
CN(Cc1ccccc1)c1ccc(S(=O)(=O)N2CCC(C(=O)O)CC2)cc1[N+](=O)[O-]	none
O=c1oc2ccccc2c(N2CCCCC2)c1CN1CCCCC1	TRPC6 inh -5.1 | HEK293 MPD ctr-2 106% | HEK293 MPD ctr 2-2 inactive | TRPC4 ctr mod 26% | TRPC4 ctr inh 2 inactive | TRPC6 block conf inactive
CC1CCCCC1NC(=O)CNC(=O)c1cccs1 (stereo unspecified)	none
COc1ccc(S(=O)(=O)N2CCC(O)(c3cccnc3)CC2)cc1OC	none
CCc1cc2c(CN3CCN(CCO)CC3)cc(=O)oc2cc1O	none
Cc1cc(NCCCn2ccnc2)n2nc(-c3ccc(Cl)cc3)cc2n1	TRPC6 inh -11.1 | HEK293 MPD ctr-2 inactive | HEK293 MPD ctr 2-2 100.5% | TRPC4 ctr mod 20.0% | TRPC4 ctr inh 2 54.0% | TRPC6 block conf 54.0% | TRPC6 act conf inactive
Cc1ccc(CNC(=O)CSc2nc3c(sc4ccccc43)c(=O)n2CCCN2CCCC2)cc1	TRPC6 inh -5.79 | HEK293 MPD ctr-2 inactive | HEK293 MPD ctr 2-2 inactive | TRPC4 ctr mod 8.0% | TRPC4 ctr inh 2 69.0% | TRPC6 block conf 43.0% | TRPC6 act conf inactive
O=C(O)CCCCCN1C(=O)C(O)=C(C(=O)/C=C/c2ccccc2)C1c1cccc([N+](=O)[O-])c1 (stereo unspecified)	TRPC6 act 17 | HEK293 MPD ctr-2 inactive | HEK293 MPD ctr 2-2 inactive | TRPC4 ctr mod 9.5% | TRPC4 ctr inh 2 inactive | TRPC6 block conf inactive | TRPC6 act conf 39%
COc1cccc(NC(=O)Nc2ccc3c(c2)CCC3)c1	none
